Key:
[1] = biological target: Human immunodeficiency virus type 1 integrase (Human immunodeficiency virus 1, UniProt Q7ZJM1); experiment: Inhibition of HIV-1 integrase strand transfer activity preincubated for 30 mins followed by addition of FITC-labelled dsDNA for 1 hr by microplate reader analysis
[2] = Cytotoxicity against human TZM-bl cells after 48 hrs by Cell-titerGlo assay; format: cell-based
[3] = biological target: Human immunodeficiency virus type 1 integrase (Human immunodeficiency virus 1, UniProt Q7ZJM1, G140S); experiment: Inhibition of HIV-1 integrase G140S mutant strand transfer activity preincubated for 30 mins followed by addition of FITC-labelled dsDNA for 1 hr by microplate reader analysis
[4] = system: Human immunodeficiency virus 1; experiment: Antiviral activity against HIV-1 infected in human TZM-bl cells assessed as inhibition of viral replication for 48 hrs by bright-Glo luciferase assay; format: functional, organism-based; details: Human immunodeficiency virus 1, TZM-bl
Summary of the method: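 Antiviral screen in TZM-bl cells, a HeLa clone engineered to express CD4 and CCR5 receptors. Activity is reported as EC50 in μM.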

[5] = Therapeutic index, ratio of CC50 for human TZM-bl cells to EC50 for HIV-1 infected in TZM-bl cells; format: cell-based; details: read-out: Ratio CC50/EC50
Summary of the method: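 Index calculated as CC50/EC50, both measured in TZM-bl cells; CC50 is cell-based cytotoxicity at 48 h.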

[6] = Cytotoxicity against human Jurkat cells after 48 to 72 hrs by MTT assay; format: cell-based
[7] = system: Human immunodeficiency virus 1; experiment: Antiviral activity against HIV-1 NL4-3 infected in human jurkat cells assessed as decrease in p24 level at 10 uM after 48 hrs by western blot analysis; format: functional; details: Human immunodeficiency virus 1, NL4-3, Jurkat
Summary of the method: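 Jurkat cells were treated with compound at 10 μM or left untreated, then infected at MOI 1 with VSV-G-pseudotyped pNL4-3 (WT HIV-1). Supernatants were pelleted, solubilized in lysis buffer and probed on Western blot with a p24 antibody. Band intensity was quantified by densitometry as percent p24 relative to the untreated infected control, with significance at p < 0.05.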

Chain of Human immunodeficiency virus type 1 integrase (Human immunodeficiency virus 1, UniProt Q7ZJM1) (Q7ZJM1 whole entry): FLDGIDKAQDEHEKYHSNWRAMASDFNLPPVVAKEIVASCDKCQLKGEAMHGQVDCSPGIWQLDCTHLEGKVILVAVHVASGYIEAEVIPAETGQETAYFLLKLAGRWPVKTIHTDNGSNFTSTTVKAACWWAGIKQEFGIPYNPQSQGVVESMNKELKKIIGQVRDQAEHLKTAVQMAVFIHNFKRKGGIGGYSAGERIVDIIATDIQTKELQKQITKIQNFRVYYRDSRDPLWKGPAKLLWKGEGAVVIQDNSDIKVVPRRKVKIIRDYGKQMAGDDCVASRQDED
Chain of Human immunodeficiency virus type 1 integrase (Human immunodeficiency virus 1, UniProt Q7ZJM1, G140S) (Q7ZJM1 entry or part of it G140S): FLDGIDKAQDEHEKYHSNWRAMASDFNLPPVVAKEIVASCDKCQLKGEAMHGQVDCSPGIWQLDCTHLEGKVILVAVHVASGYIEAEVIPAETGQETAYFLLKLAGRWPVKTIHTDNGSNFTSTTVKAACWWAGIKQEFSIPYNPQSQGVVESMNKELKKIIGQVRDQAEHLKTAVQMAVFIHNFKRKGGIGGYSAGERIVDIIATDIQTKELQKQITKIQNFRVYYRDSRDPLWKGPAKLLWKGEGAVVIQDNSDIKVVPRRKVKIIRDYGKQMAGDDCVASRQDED

Row | SMILES | IC50 [1] | CC50 at 48 h [2] | IC50 [3] | EC50 [4] | selectivity ratio [5] | CC50 [6] | inhibition at 10 µM [7]
1 | COc1ccc(C2=Cc3ccc(F)cc3C(CC(=O)C(C)O)N2c2ccc(Cl)cc2)cc1 (stereo not drawn) | 11.8 µM | 9.9 µM | 10.8 µM |  |  |  | 
2 | O=[N+]([O-])CC1c2cc([N+](=O)[O-])ccc2C=C(c2ccccc2)N1c1ccc(Cl)cc1 (stereo not drawn) | 3.1 µM | 26 µM | 3 µM | 1.15 µM | 22.6 | 24.9 µM | 
3 | COc1ccc(C2=Cc3ccc([N+](=O)[O-])cc3C(CC(C)=O)N2c2ccc(O)cc2)cc1 (stereo not drawn) | 6.6 µM | 23.5 µM | 7.6 µM | 31.4 µM | 0.7 |  | 
4 | COc1ccc(C2=Cc3ccc([N+](=O)[O-])cc3C(CC(C)=O)N2c2ccc(C)cc2)cc1 (stereo not drawn) | 0.6 µM | 10.6 µM | 0.65 µM | 26.3 µM | 0.4 | 33.1 µM | 
5 | O=[N+]([O-])CC1c2ccccc2C=C(c2ccccc2)N1c1ccccc1 (stereo not drawn) |  | 10.3 µM |  | 15.6 µM | 0.6 | 42.3 µM | 
6 | COc1ccc(C2=Cc3ccc([N+](=O)[O-])cc3C(CC(C)=O)N2c2ccc(F)cc2)cc1 (stereo not drawn) | 0.46 µM | 7.7 µM | 0.64 µM | 36.3 µM | 0.2 | 16.4 µM | 
7 | Cc1nnc(C(=O)NC(C)(C)c2nc(C(=O)NCc3ccc(F)cc3)c(O)c(=O)n2C)o1 |  | > 200 µM |  | 0.15 µM |  | > 120 µM | 92%
8 | COc1ccc(C2=Cc3ccc(F)cc3C(CC(=O)C(C)O)N2c2ccc(C)cc2)cc1 (stereo not drawn) | 10.6 µM | 12.7 µM | 12.7 µM |  |  |  | 
9 | COc1ccc(C2=Cc3ccc(F)cc3C(CC(=O)CO)N2c2ccc(C#N)cc2)cc1 (stereo not drawn) | 7.6 µM | 39.7 µM | 7 µM | 29.1 µM | 1.3 |  | 
10 | COc1ccc(C2=Cc3ccc(F)cc3C(CC(=O)CO)N2c2ccc([N+](=O)[O-])cc2)cc1 (stereo not drawn) | 0.82 µM | 46.4 µM | 46.4 µM | 10.4 µM | 4.4 | 57.1 µM | 70.9%
11 | COc1ccc(C2=Cc3ccc(F)cc3C(CC(=O)CO)N2c2ccc(O)cc2)cc1 (stereo not drawn) | 22.1 µM | 47.7 µM | 20.1 µM | 24.4 µM | 1.9 |  | 
12 | COc1ccc(C2=Cc3ccc(F)cc3C(CC(C)=O)N2c2ccc([N+](=O)[O-])cc2)cc1 (stereo not drawn) |  | 11.2 µM |  |  |  |  | 
13 | Cc1ccc(C2=Cc3ccccc3C(C[N+](=O)[O-])N2c2ccc(F)cc2)cc1 (stereo not drawn) |  | 21.5 µM |  | 16.5 µM | 1.3 | 51.2 µM | 
14 | COc1ccc(C2=Cc3ccc(F)cc3C(CC(=O)C(C)O)N2c2ccc(C#N)cc2)cc1 (stereo not drawn) | 22.2 µM | 24.1 µM | 22 µM | 18.7 µM | 1.2 |  | 
15 | COc1ccc(C2=Cc3ccc(F)cc3C(CC(C)=O)N2c2ccc(O)cc2)cc1 (stereo not drawn) | 12 µM | 60.5 µM | 14 µM | 21.4 µM | 2.8 |  | 
16 | COc1ccc(C2=Cc3ccc([N+](=O)[O-])cc3C(CC(C)=O)N2c2ccc(C#N)cc2)cc1 (stereo not drawn) | 2.9 µM | 15.4 µM | 2.8 µM | 22.5 µM | 0.6 |  | 
17 | COc1ccc(C2=Cc3ccc(F)cc3C(CC(=O)C(C)O)N2c2ccc(F)cc2)cc1 (stereo not drawn) | 7.9 µM | 14 µM | 8 µM | 11.7 µM | 1.1 | 1.81 µM | 
18 | COc1ccc(C2=Cc3ccc(F)cc3C(CC(C)=O)N2c2ccc(C#N)cc2)cc1 (stereo not drawn) |  |  | 20 µM |  |  |  | 
19 | COc1ccc(C2=Cc3ccc(OC)cc3C(C[N+](=O)[O-])N2c2ccccc2)cc1 (stereo not drawn) |  | 29.4 µM |  | 10.5 µM | 2.8 | 22.1 µM | 
20 | COc1ccc(C2=Cc3ccc(F)cc3C(CC(=O)CO)N2c2ccc(C)cc2)cc1 (stereo not drawn) | 15.1 µM | 23.7 µM | 14.1 µM | 28.4 µM | 0.8 |  | 
21 | COc1ccc(C2=Cc3ccc(F)cc3C(CC(=O)C(C)O)N2c2ccc([N+](=O)[O-])cc2)cc1 (stereo not drawn) | 5.2 µM | 10.1 µM | 5.5 µM | 12.7 µM | 0.7 | 6.1 µM | 
22 | COc1ccc(C2=Cc3ccc(F)cc3C(C[N+](=O)[O-])N2c2ccc(Cl)cc2)cc1 (stereo not drawn) | 0.7 µM | 32.2 µM | 0.8 µM | 0.03 µM | 1070 | 20.3 µM | 91%
23 | COc1ccc(C2=Cc3ccc(F)cc3C(CC(=O)C(C)O)N2c2ccc(O)cc2)cc1 (stereo not drawn) | 25.2 µM | 50.9 µM | 25 µM | 19.7 µM | 2.5 |  | 
24 | COc1ccc(C2=Cc3ccc(F)cc3C(CC(=O)CO)N2c2ccc(Cl)cc2)cc1 (stereo not drawn) | 17.9 µM | 8.5 µM | 14.9 µM | 26.4 µM | 0.3 |  | 
